The source of these data is article PMC3600638 (Biomaterials, 2013).

One data set in a line: Pharmacokinetic profile. In kind it is in vivo, nude mice. To be noted: IV bolus, H460 xenograft model. An outline of the steps: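 Nanoparticles co-loaded with trace ³H-CTP as a marker of entrapped drug, given as an IV bolus to nude mice bearing H460 tumors. 30 μL blood drawn from the orbital venous plexus at 20 min, 1, 2, 4, 8 and 24 h, bleached with 30% H₂O₂ and counted by liquid scintillation. %ID in blood calculated with the initial value set at 100%; PK parameters from a non-compartmental fit.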

For data set [1], the system named is BxPC-3 subcutaneous tumors. Kind of data set: Tumor growth inhibition study. In kind it is in vivo, nude mice. As to conditions: BxPC-3 xenograft, 4 IV injections every other day, 7.5 μmol/Kg. An outline of the steps: (§1)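 Female nude mice, 6–8 weeks old, inoculated s.c. with 5×10⁶ cells. Dosing began day 12 at 150–200 mm³ tumor volume, mice randomised into 6 groups (n=5). IV injections every other day ×4 at 7.5 μmol/Kg. Calipers every other day, V = 0.5×W²×L; body weight recorded every other day; mice euthanised when a tumor reached 20 mm.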

Data set [2] relates to BxPC-3 xenografts. Kind of data set: Western blot of tumor lysates. To be noted: 3 daily IV injections. In kind it is in vivo, nude mice. An outline of the steps:
(§2)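 Tumors from xenograft-bearing nude mice harvested 24 h after three daily IV injections; RIPA lysates prepared. 40 μg protein per lane on 4–12% SDS-PAGE, transferred to PVDF, blocked 1 h in 5% milk. Mouse monoclonal PARP-1 and rabbit polyclonal cyclin D1 antibodies (1:500) overnight at 4°C. β-actin (1:4000) as loading control; secondaries 1:4000 for 1 h; ECL detection.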
On the technique in general: A western blot detects proteins with antibodies after separation by electrophoresis.

Another data set deals with H460 subcutaneous tumors. Kind of data set: Tumor growth inhibition study. It counts as in vivo, nude mice. As to conditions: H460 xenograft, 4 IV injections every other day, 7.5 μmol/Kg. The gist of the method: as §1
Data set [3] deals with BxPC-3 cells. Kind of data set: In vitro caspase-3/7 activation. It counts as cell-based, human. As to conditions: 1.8 μM, 48 h. An outline of the steps: (§3)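 H460 or BxPC-3 cells grown in RPMI-1640 with 10% FBS at 37°C and 5% CO₂. 2×10⁵ cells per well in 6-well plates, exposed to 1.8 μM test compound for 48 h. Lysed in RIPA buffer with protease inhibitors, protein measured by BCA, and 40 μg protein assayed with a commercial caspase-3/7 activity kit.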

Data set [4] concerns H460 cells. Kind of data set: In vitro caspase-3/7 activation. In kind it is cell-based, human. As to conditions: 1.8 μM, 48 h. An outline of the steps:
as §3

Data set [5] has as its system H460 xenografts. Kind of data set: Western blot of tumor lysates. It counts as in vivo, nude mice. To be noted: 3 daily IV injections. An outline of the steps:
as §2

Data set [6] concerns H460 cells. Kind of data set: In vitro cell viability. It counts as cell-based, human. As to conditions: 48 h, MTT. The gist of the method:
(§4)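 Cells seeded at 1×10⁴ per well in 96-well plates. A range of test compound concentrations was added at 30% confluence, then 48 h at 37°C. MTT at 0.5 mg/mL final for 4 h at 37°C, formazan dissolved in DMSO, A570 read. Viability expressed as % of untreated cells; IC50 derived; mean ± S.D., n=3.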

In data set [7] the test system is BxPC-3 xenografts. Kind of data set: In vivo caspase-3/7 activation in tumors. Also on record: species or system nude mice. As to conditions: 3 daily IV injections, 7.5 μmol/Kg, 24 h after last injection. The gist of the method: (§5)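 Female nude mice, 6–8 weeks old, with s.c. right-flank xenografts (5×10⁶ cells in PBS), n=3. Three daily IV doses of 7.5 μmol/Kg; tumors taken 24 h after the last dose. Tissue homogenised and sonicated in RIPA with protease inhibitors, spun 14,000 rpm for 10 min at 4°C. 40 μg protein (BCA) assayed with a caspase-3/7 kit.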

Data set [8] has as its system H460 xenografts. Kind of data set: In vivo caspase-3/7 activation in tumors. As to conditions: 3 daily IV injections, 7.5 μmol/Kg, 24 h after last injection. Further details: species or system nude mice. The gist of the method: as §5
Data set [9] concerns BxPC-3 cells. Kind of data set: In vitro cell viability. It counts as cell-based, human. As to conditions: 48 h, MTT. An outline of the steps: as §4
In data set [10] the test system is H460 cells. Kind of data set: In vitro cellular uptake of NBD-labeled LCPs. In kind it is cell-based, human. As to conditions: pre-incubation with 50 μM haloperidol for 1 h.

Structures are written as SMILES. Structures can show the parent of a compound that is named as a salt.

`Nc1ccn([C@@H]2O[C@H](COP(=O)(O)OP(=O)(O)OP(=O)(O)O)[C@@H](O)C2(F)F)c(=O)n1` [GTP, Gemcitabine triphosphate tris(triethylammonium) salt]: in “Pharmacokinetic profile”, the AUMC was 25.34 h^2·%. For the same molecule, the tumor growth inhibition result (in data set [1]; in the data set on H460 subcutaneous tumors) was “limited therapeutic effects” in each case. The “cleaved PARP in tumors” value in the data set with BxPC-3 xenografts [2] and in the data set on H460 xenografts [5] was “did not induce PARP elevation” in each case. In addition, the “in vitro caspase-3/7 activity” value in the data set with BxPC-3 cells [3] and with H460 cells [4] was “significantly higher than the control” each time. Further, the cell viability result with H460 cells [6] and in the data set with BxPC-3 cells [9] was “decreased the cell viability” in each case. In addition, the “caspase-3/7 activity in tumors” value in the data set on BxPC-3 xenografts [7] and with H460 xenografts [8] was “did not elicit caspase activity in vivo” each time.

As for `Nc1ccn([C@@H]2O[C@H](CO)[C@@H](O)C2(F)F)c(=O)n1` [Gem, 2′, 2′-difluoro 2′-deoxycytidine], the tumor growth inhibition entry (in data set [1]; with H460 subcutaneous tumors) was “limited therapeutic effects” throughout. The “cleaved PARP in tumors” value with BxPC-3 xenografts [2] and in the data set with H460 xenografts [5] was “did not induce PARP elevation” in each case. In addition, the “in vitro caspase-3/7 activity” value with BxPC-3 cells [3] and with H460 cells [4] was “significantly higher than the control” each time. For the same molecule, the cell viability entry with H460 cells [6] and with BxPC-3 cells [9] was “decreased the cell viability” throughout. In addition, the “caspase-3/7 activity in tumors” value with BxPC-3 xenografts [7] and with H460 xenografts [8] was “did not elicit caspase activity in vivo” throughout.

Turning to `O=C(CCCN1CCC(O)(c2ccc(Cl)cc2)CC1)c1ccc(F)cc1` [haloperidol], in the data set with H460 cells [10], the “effect on cellular uptake of AA-modified LCP” value is reported as “significantly reduced the cellular uptake of AA-modified LCP”.
